From ChEMBL document CHEMBL4706672 (J Med Chem, 2021)
pIC50: −log10 of the molar value. The source made the active and inactive calls. The rule behind the calls is not given here.

Legend:
[1] = target: Protein cereblon/45 kDa calcium-binding protein (Homo sapiens) (UniProt Q96SW2+Q9BRK5); assay: Protac activity at CRBN/SDF4 in human BxPC-3 cells assessed as SDF4 degradation incubated for 16 hrs by proteomic analysis; format: cell-based
Method in brief: (§1)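 TMT 10plex proteomics. […] Samples (75 μg) were reduced with DTT, alkylated with 2-chloroacetamide, acetone-precipitated, trypsin-digested overnight at 37 °C and TMT-labeled for LC-MS/MS relative quantitation.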

[2] = target: Protein cereblon/Methylated-DNA--protein-cysteine methyltransferase (Homo sapiens) (UniProt P16455+Q96SW2); assay: Protac activity at CRBN/MGMT in human BxPC-3 cells assessed as MGMT degradation incubated for 16 hrs by proteomic analysis; format: cell-based; method in brief: as §1
[3] = target: Protein cereblon/Melanoma-associated antigen D1 (Homo sapiens) (UniProt Q96SW2+Q9Y5V3); assay: Protac activity at CRBN/MAGED1 in human BxPC-3 cells assessed as MAGED1 degradation incubated for 16 hrs by proteomic analysis; format: cell-based; method in brief: as §1
[4] = target: Protein cereblon/Endothelial differentiation-related factor 1 (Homo sapiens) (UniProt Q96SW2+O60869); assay: Protac activity at CRBN/EDF1 in human BxPC-3 cells assessed as EDF1 degradation incubated for 16 hrs by proteomic analysis; format: cell-based; method in brief: as §1
[5] = target: Protein cereblon/Serine/threonine-protein kinase PLK1 (Homo sapiens) (UniProt P53350+Q96SW2); assay: Protac activity at CRBN/PLK1 in human BxPC-3 cells assessed as PKL1 degradation incubated for 16 hrs by proteomic analysis; format: cell-based; method in brief: as §1
[6] = Upregulation of IL1RL1 protein levels in human BxPC-3 cells incubated for 16 hrs by proteomic analysis; format: functional
Method in brief: (§2)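 BxPC-3 cells exposed 16 h in triplicate (control, PROTAC) or duplicate (other arms); lysed in RIPA at 4 °C, 75 μg protein per sample. Reduced with DTT (1 h, 55 °C), alkylated with 2-chloroacetamide, acetone-precipitated, trypsin-digested overnight at 37 °C, TMT 10plex labelled, relative quantitation by LC-tandem MS.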

[7] = Upregulation of ceramide glucosyltransferase protein levels in human BxPC-3 cells incubated for 16 hrs by proteomic analysis; format: functional
Method in brief: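 BxPC-3 cells exposed to compound (2 μM) or DMSO control for 16 h, then lysed in RIPA buffer at 4 °C. Protein quantified by BCA; 75 μg per sample. TMT 10plex labeling: DTT reduction (1 h, 55 °C), 2-chloroacetamide alkylation (30 min, RT), acetone precipitation, overnight trypsin digestion at 37 °C, then LC-tandem MS relative quantitation. Control and treated samples run in triplicate.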

[8] = Upregulation of AP-1 protein levels in human BxPC-3 cells incubated for 16 hrs by proteomic analysis; format: functional; method in brief: as §2
[9] = target: Protein cereblon/Procollagen-lysine,2-oxoglutarate 5-dioxygenase 2 (Homo sapiens) (UniProt Q96SW2+O00469); assay: Protac activity at CRBN/PLOD2 in human BxPC-3 cells assessed as PLOD2 degradation incubated for 16 hrs by proteomic analysis; format: cell-based; method in brief: as §1
[10] = target: Protein cereblon/E3 ubiquitin-protein ligase SHPRH (Homo sapiens) (UniProt Q96SW2+Q149N8); assay: Protac activity at CRBN/SHPRH in human BxPC-3 cells assessed as SHPRH degradation incubated for 16 hrs by proteomic analysis; format: cell-based; method in brief: as §1
MIA PaCa-2 = assay: Antiproliferative activity against human MIA PaCa-2 cells assessed as reduction in cell viability incubated for 3 days by MTT assay; format: functional, cell-based; details: MIA PaCa-2, 72 h
Method in brief: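 MTT assay. Cells were seeded at 3000–6000/well and incubated overnight, then exposed to compound or DMSO vehicle for 3 days in RPMI-1640 or DMEM with 10% FBS at 37 °C, 5% CO2. MTT (3 mg/ml) was added for 3 h at 37 °C, formazan was dissolved in DMSO and absorbance read at 570 nm. IC50 from three independent experiments, mean ± SD.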

[11] = Upregulation of RhoB protein levels in human BxPC-3 cells incubated for 16 hrs by proteomic analysis; format: functional; method in brief: as §2
[12] = target: Protein cereblon/Signal transducer and activator of transcription 2 (Homo sapiens) (UniProt Q96SW2+P52630); assay: Protac activity at CRBN/STAT2 in human BxPC-3 cells assessed as STAT2 degradation incubated for 16 hrs by proteomic analysis; format: cell-based; method in brief: as §1
HEK293 = assay: Antiproliferative activity against human HEK293 cells assessed as reduction in cell viability incubated for 24 hrs by MTT assay; format: functional, cell-based; details: HEK293, 24 h
Method in brief: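 HEK-293 cells were treated with compound for 24 h, in parallel with the luciferase reporter assay. Viability was read by MTT absorbance at 570 nm, and IC50 was taken from three independent experiments.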

[13] = target: Protein cereblon/SOSS complex subunit B1 (Homo sapiens) (UniProt Q96SW2+Q9BQ15); assay: Protac activity at CRBN/NABP2 in human BxPC-3 cells assessed as NABP2 degradation incubated for 16 hrs by proteomic analysis; format: cell-based; method in brief: as §1
[14] = target: Protein cereblon/Pleckstrin homology-like domain family B member 1 (Homo sapiens) (UniProt Q96SW2+Q86UU1); assay: Protac activity at CRBN/PHLDB1 in human BxPC-3 cells assessed as PHLDB1 degradation incubated for 16 hrs by proteomic analysis; format: cell-based; method in brief: as §1
Protein cereblon/Pleckstrin homology-like domain family B member 1 (Homo sapiens), sequence (Q86UU1 whole entry, looked up, the tested form may be a part): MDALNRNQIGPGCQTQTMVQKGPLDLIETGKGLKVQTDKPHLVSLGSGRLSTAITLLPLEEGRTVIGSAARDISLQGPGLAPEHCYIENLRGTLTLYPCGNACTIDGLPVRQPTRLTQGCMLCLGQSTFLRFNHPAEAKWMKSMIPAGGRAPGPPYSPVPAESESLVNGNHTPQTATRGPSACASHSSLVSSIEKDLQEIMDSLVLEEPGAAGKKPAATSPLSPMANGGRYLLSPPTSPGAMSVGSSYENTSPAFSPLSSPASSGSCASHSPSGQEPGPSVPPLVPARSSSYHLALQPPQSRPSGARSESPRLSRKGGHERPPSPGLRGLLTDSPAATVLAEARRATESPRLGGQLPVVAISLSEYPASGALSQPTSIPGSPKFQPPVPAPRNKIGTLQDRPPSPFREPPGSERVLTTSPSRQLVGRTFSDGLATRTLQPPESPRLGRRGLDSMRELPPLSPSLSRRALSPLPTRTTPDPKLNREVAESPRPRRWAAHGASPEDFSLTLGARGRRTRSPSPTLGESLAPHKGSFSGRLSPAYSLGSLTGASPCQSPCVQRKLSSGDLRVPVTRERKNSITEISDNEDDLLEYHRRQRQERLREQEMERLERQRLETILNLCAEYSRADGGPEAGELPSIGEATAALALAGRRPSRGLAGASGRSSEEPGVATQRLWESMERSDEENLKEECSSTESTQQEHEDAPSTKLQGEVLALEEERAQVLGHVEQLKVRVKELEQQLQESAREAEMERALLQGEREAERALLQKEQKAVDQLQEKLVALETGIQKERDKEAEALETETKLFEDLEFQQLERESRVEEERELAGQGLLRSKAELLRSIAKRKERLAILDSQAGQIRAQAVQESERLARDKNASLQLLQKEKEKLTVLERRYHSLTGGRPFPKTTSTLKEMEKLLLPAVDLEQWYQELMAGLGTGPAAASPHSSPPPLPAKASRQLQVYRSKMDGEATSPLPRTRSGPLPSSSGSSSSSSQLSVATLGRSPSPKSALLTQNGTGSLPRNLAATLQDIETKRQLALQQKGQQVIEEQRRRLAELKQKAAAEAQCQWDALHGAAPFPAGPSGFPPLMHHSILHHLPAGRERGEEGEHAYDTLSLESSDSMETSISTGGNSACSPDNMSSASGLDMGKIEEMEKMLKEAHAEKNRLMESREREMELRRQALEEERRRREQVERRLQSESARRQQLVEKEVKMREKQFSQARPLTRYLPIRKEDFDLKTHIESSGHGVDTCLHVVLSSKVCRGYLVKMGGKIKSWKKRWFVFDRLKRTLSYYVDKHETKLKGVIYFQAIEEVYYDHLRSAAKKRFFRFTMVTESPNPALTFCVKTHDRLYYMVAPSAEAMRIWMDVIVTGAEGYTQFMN
Protein cereblon/Pleckstrin homology-like domain family B member 1 (Homo sapiens), sequence (Q96SW2 whole entry, looked up, the tested form may be a part): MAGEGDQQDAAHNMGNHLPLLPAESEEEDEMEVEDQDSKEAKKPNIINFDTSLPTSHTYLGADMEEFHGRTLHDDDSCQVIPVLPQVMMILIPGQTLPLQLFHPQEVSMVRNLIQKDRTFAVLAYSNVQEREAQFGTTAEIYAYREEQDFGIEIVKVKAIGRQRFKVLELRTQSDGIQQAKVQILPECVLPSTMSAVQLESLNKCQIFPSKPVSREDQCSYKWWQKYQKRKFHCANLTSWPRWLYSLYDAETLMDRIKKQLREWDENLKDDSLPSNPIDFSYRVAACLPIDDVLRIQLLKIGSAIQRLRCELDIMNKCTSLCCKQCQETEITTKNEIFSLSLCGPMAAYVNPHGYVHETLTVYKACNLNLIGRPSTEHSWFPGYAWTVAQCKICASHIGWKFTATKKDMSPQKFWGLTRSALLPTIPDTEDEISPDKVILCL

[15] = target: Protein cereblon/G2/mitotic-specific cyclin-B1 (Homo sapiens) (UniProt P14635+Q96SW2); assay: Protac activity at CRBN/CCNB1 in human BxPC-3 cells assessed as CCNB1 degradation incubated for 16 hrs by proteomic analysis; format: cell-based; method in brief: as §1
BXPC-3 = assay: Antiproliferative activity against human BxPC-3 cells assessed as reduction in cell viability incubated for 3 days by MTT assay; format: functional, cell-based; details: BXPC-3, 72 h
[16] = target: Protein cereblon/Adhesion G-protein coupled receptor G1 (Homo sapiens) (UniProt Q96SW2+Q9Y653); assay: Protac activity at CRBN/ADGRG1 in human BxPC-3 cells assessed as ADGRG1 degradation incubated for 16 hrs by proteomic analysis; format: cell-based; method in brief: as §1
[17] = Upregulation of SYNC protein levels in human BxPC-3 cells incubated for 16 hrs by proteomic analysis; format: functional; method in brief: as §2
[18] = Upregulation of AFF1 protein levels in human BxPC-3 cells incubated for 16 hrs by proteomic analysis; format: functional; method in brief: as §2
[19] = target: T1, Protein cereblon/E3 ubiquitin-protein ligase ZFP91 (Homo sapiens, UniProt Q96SW2+Q96JP5); assay: Protac activity at CRBN/ZFP91 in human BxPC-3 cells assessed as alteration of ZF91 protein levels at 0.5 uM incubated for 16 hrs in presence of NQO1 inhibitor dicoumarol; format: cell-based
T1 sequence (Q96JP5 2-570 partner limits assumed): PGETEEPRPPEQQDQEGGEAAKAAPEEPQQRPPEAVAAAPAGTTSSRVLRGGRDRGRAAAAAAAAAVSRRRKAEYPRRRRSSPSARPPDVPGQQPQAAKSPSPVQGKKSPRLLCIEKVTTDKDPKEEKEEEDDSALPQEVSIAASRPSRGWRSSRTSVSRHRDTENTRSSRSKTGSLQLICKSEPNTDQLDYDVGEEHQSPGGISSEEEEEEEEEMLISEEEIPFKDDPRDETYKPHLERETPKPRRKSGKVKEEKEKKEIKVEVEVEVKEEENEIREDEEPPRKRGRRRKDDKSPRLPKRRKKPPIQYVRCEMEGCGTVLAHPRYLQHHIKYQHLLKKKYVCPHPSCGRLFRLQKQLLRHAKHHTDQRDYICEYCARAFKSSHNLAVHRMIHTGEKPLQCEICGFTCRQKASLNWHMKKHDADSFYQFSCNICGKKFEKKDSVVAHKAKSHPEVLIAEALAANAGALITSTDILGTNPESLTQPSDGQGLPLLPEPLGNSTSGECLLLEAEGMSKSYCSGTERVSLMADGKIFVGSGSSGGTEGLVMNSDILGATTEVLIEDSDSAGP
T1 sequence (Q96SW2 whole entry): as the sequence (Q96SW2 whole entry, looked up, the tested form may be a part) above
Method in brief: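 BxPC-3 cells treated 16 h with or without dicoumarol; carfilzomib added 1 h before treatments. ZFP91 immunoblotted against GAPDH.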

[20] = target: Protein cereblon/Laminin subunit beta-1 (Homo sapiens) (UniProt P07942+Q96SW2); assay: Protac activity at CRBN/LAMB1 in human BxPC-3 cells assessed as LAMB1 degradation incubated for 16 hrs by proteomic analysis; format: cell-based; method in brief: as §1
Protein cereblon/Laminin subunit beta-1 (Homo sapiens), sequence (P07942 whole entry, looked up): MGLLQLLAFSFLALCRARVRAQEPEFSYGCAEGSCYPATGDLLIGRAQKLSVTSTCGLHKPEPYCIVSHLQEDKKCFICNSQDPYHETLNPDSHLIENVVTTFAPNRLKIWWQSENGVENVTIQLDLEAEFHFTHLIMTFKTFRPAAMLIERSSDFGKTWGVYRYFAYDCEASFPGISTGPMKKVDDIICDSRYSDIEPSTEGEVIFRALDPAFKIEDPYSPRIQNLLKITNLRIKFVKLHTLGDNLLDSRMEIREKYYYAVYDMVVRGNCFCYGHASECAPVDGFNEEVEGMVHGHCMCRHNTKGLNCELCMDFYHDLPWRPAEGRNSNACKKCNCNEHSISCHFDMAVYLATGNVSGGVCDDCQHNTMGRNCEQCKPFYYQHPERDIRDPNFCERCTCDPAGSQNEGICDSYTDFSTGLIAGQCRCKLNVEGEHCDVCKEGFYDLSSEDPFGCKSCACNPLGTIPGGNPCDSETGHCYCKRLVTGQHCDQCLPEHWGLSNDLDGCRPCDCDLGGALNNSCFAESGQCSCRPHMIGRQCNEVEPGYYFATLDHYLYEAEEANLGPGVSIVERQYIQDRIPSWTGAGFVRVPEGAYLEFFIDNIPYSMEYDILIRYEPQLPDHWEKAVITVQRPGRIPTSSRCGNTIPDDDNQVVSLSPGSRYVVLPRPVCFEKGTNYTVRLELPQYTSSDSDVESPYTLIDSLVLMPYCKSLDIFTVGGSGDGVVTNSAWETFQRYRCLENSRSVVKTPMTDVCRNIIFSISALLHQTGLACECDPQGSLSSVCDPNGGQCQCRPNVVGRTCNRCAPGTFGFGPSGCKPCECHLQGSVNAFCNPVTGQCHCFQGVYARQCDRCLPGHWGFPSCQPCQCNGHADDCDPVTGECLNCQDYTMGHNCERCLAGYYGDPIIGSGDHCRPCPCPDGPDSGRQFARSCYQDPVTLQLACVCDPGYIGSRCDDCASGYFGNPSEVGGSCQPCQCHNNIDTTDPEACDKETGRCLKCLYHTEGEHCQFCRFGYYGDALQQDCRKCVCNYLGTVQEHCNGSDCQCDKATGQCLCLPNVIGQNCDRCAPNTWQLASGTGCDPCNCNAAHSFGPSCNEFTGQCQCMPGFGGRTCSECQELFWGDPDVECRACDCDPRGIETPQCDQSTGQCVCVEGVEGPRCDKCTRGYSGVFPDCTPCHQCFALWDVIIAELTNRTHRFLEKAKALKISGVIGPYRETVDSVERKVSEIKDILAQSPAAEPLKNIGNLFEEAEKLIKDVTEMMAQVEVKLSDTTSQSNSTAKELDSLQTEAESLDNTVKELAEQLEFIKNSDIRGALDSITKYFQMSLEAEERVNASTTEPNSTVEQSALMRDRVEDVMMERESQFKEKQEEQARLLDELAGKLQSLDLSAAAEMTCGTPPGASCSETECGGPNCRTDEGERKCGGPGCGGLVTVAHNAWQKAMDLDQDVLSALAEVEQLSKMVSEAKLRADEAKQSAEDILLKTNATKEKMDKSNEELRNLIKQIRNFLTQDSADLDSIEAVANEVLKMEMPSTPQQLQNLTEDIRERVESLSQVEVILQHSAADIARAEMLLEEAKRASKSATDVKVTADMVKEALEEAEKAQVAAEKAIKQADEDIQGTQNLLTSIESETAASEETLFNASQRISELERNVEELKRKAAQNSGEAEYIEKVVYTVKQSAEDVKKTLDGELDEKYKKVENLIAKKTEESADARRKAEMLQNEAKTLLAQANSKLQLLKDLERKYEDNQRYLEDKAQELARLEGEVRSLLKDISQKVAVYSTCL
Protein cereblon/Laminin subunit beta-1 (Homo sapiens), sequence (Q96SW2 whole entry, looked up): as the sequence (Q96SW2 whole entry, looked up, the tested form may be a part) above

[21] = target: T1, Protein cereblon/E3 ubiquitin-protein ligase ZFP91; assay: Protac activity at CRBN/ZFP91 in human BxPC-3 cells assessed as induction of ZF91 degradation at 1 uM incubated for 16 hrs by western blot analysis; format: cell-based
Method in brief: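 BxPC-3 cells treated for 4, 16 or 24 h across a concentration series. ZFP91 immunoblotted against GAPDH; bands quantified by densitometry, DC50 calculated from dose-response curves of the densitometry.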

log2FC [1]: -0.67
log2FC [2]: -0.63
log2FC [3]: -0.9
log2FC [4]: -0.82
log2FC [5]: -1.25
log2FC [9]: -0.63
log2FC [10]: -0.74
pIC50 (MIA PaCa-2): 6.00
log2FC [12]: -0.9
log2FC [13]: -0.78
log2FC [14]: -0.64
log2FC [15]: -0.84
pIC50 (BXPC-3): 6.10
log2FC [16]: -0.69
Activity [19]: inactive
log2FC [20]: -0.67
Activity [21]: Active
Compound: O=C1CCC(N2C(=O)c3cccc(NCCCCCC4CCN(CCNC(=O)c5cc6c(o5)C(=O)c5ccccc5C6=O)CC4)c3C2=O)C(=O)N1 (centres undefined)
log2FC [6]: 1.24
log2FC [7]: 0.62
log2FC [8]: 1.58
log2FC [11]: 0.73
pIC50 (HEK293): 5.06
log2FC [17]: 1.04
log2FC [18]: 0.67
